Experimental data published in ChEMBL document CHEMBL4433211, “Discovery of the First-in-Class GSK-3β/HDAC Dual Inhibitor as Disease-Modifying Agent To Combat Alzheimer's Disease” (ACS Med Chem Lett, 2019).
Values after ≈ are worked out from the molar mass of the structure shown. Active and inactive are the calls of the source. No cut-off for these calls is given here.

Assays:
[1] = target: T1, Glycogen synthase kinase-3 beta (Homo sapiens, UniProt P49841); assay: Inhibition of human recombinant GSK3beta using GSM as substrate incubated for 30 mins by luminescence based assay
Target sequence in this assay (P49841 whole entry): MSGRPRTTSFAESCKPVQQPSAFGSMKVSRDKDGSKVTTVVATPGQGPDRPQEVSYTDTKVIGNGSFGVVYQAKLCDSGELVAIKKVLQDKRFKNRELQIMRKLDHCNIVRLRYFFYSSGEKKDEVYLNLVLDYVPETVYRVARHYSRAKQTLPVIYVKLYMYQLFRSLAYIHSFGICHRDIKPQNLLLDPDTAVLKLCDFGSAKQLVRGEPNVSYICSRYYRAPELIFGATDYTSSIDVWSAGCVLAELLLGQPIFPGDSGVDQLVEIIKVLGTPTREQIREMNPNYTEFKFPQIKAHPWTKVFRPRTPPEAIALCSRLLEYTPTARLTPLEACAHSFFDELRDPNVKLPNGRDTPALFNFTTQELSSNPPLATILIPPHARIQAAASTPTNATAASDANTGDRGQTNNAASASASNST

[2] = target: T2, Protein deacetylase HDAC6 (Homo sapiens, UniProt Q9UBN7); assay: Inhibition of human recombinant his tagged HDAC6 expressed in baculovirus infected […] insect cells using batcp as substrate incubated for 1 hr by fluorescence based assay
T2 sequence (Q9UBN7 whole entry): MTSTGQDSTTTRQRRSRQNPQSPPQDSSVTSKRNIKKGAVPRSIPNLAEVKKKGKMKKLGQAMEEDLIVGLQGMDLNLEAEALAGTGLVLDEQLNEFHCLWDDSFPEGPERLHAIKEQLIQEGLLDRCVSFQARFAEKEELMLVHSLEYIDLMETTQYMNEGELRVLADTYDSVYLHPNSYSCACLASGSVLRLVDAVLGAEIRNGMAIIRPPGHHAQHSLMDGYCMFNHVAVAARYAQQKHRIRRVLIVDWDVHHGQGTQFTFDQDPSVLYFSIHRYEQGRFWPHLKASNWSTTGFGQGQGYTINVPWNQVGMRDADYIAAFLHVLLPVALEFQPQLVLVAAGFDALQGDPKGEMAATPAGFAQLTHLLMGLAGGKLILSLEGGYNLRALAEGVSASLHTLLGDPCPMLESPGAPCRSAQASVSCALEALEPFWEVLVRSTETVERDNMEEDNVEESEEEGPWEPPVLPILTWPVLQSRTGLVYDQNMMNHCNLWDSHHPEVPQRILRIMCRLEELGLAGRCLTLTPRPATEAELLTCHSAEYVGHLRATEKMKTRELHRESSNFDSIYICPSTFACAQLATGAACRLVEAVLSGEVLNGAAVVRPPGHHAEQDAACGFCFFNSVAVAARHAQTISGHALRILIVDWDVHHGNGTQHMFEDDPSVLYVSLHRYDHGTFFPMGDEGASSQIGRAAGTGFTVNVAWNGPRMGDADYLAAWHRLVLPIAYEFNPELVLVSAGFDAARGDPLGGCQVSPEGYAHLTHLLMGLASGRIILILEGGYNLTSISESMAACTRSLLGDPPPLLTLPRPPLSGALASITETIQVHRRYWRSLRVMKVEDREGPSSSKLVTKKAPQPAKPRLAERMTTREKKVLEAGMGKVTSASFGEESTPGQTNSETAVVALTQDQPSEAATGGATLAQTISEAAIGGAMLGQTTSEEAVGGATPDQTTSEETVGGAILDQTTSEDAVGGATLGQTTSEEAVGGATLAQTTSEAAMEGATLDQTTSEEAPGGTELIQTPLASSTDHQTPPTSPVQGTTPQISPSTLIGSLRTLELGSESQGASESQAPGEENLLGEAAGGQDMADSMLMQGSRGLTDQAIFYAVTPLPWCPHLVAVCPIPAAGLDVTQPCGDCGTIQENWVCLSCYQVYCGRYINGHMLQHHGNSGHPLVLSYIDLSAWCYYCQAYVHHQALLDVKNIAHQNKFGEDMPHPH

Histone deacetylase 1 = Histone deacetylase 1 (Homo sapiens, UniProt Q13547); assay: Inhibition of human recombinant his tagged HDAC1 expressed in baculovirus infected […] insect cells using tertbutyloxycarbonyl (Boc)-(Ac)-Lys-7-amino-4-methylcoumarin as substrate incubated for 1 hr by fluorescence based assay
Chain of Histone deacetylase 1 (Q13547 whole entry): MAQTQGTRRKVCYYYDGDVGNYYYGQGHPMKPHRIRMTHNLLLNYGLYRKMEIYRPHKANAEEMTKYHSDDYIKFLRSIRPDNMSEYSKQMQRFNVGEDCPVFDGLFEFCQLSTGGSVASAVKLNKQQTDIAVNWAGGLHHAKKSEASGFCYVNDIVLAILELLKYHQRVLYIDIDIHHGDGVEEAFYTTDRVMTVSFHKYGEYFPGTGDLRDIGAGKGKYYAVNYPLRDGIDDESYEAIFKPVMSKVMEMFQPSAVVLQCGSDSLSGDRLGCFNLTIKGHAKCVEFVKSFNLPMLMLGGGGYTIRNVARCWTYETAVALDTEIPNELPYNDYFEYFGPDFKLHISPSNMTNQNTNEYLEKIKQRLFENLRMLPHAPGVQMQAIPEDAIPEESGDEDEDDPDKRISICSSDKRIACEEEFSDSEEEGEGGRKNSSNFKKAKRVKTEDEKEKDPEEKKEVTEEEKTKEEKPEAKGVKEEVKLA

SH-SY5Y [3] = assay: Cytotoxicity against human SH-SY5Y cells at 10 uM incubated for 24 hrs by MTS assay; format: cell-based
Procedure, shortened: (§1)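 SH-SY5Y cells exposed to test compound for 24 h at 37 °C; viability read by MTS assay and expressed as % of untreated control.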

SH-SY5Y [4] = assay: Induction of neurogenesis in human SH-SY5Y cells assessed as upregulation of MAP-2 mRNA at 1 uM incubated for 24 hrs by RT-PCR analysis; format: functional, cell-based
Procedure, shortened: (§2)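 SH-SY5Y cells treated 24 h (10 μM, or 1 μM for one parent compound; retinoic acid positive control); GAP43, N-myc and MAP-2 mRNA measured by RT-PCR, expressed as fold of control.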

Microglia [5] = assay: Immunomodulatory activity in LPS treated Wistar rat primary microglial cells assessed as effect on TREM2 expression level at 5 to 50 uM incubated for 24 hrs by western blot analysis; format: functional, cell-based
Procedure, shortened: (§3)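 Primary microglial cells treated 24 h with LPS in presence or absence of test compound; NOS2, MRC1 and TREM2 protein assessed by Western blot, normalized to GAPDH.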

Microglia [6] = assay: Immunomodulatory activity in LPS treated Wistar rat primary microglial cells assessed as decrease in NOS2 expression level at 5 to 50 uM incubated for 24 hrs by western blot analysis; format: functional, cell-based; procedure, shortened: as §3
SH-SY5Y [7] = assay: Induction of neurogenesis in human SH-SY5Y cells assessed as upregulation of N-myc mRNA at 1 uM incubated for 24 hrs by RT-PCR analysis; format: functional, cell-based; procedure, shortened: as §2
SH-SY5Y [8] = assay: Induction of neurogenesis in human SH-SY5Y cells assessed as upregulation of GAP43 mRNA at 1 uM incubated for 24 hrs by RT-PCR analysis; format: functional, cell-based; procedure, shortened: as §2
[9] = target: T1, Glycogen synthase kinase-3 beta; assay: Inhibition of human recombinant GSK3beta up to 50 uM using GSM as substrate incubated for 30 mins by luminescence based assay
Target sequence in this assay (P49841 whole entry, looked up): as the sequence (P49841 whole entry) above

[10] = target: T1, Glycogen synthase kinase-3 beta; assay: Inhibition of GSK3beta in human SH-SY5Y cells assessed as reduction in copper-induced tau hyperphosphorylation at 10 uM preincubated for 1 hr followed by copper addition and measured after 26 hrs by ELISA; format: cell-based; conditions: in the assay text read “16 hrs” for “26 hrs”
Procedure, shortened: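 Differentiated SH-SY5Y cells pretreated 1 h with test agent (LiCl 10 mM reference; compounds 10 μM), then copper 400 μM for 16 h; cells scraped, phospho-tau quantified by immunoenzymatic assay at 450 nm; mean ± SEM.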
Target sequence in this assay (P49841 whole entry, looked up): as the sequence (P49841 whole entry) above

Microglia [11] = assay: Immunomodulatory activity in LPS treated Wistar rat primary microglial cells assessed as decrease in MRC1 expression level at 5 to 50 uM incubated for 24 hrs by western blot analysis; format: functional, cell-based; procedure, shortened: as §3
[12] = target: T3, Histone deacetylase (Homo sapiens) (UniProt Q13547+O15379+Q9UBN7+Q92769+Q9UQL6+Q8WUI4+Q9BY41+Q96DB2+P56524+Q9UKV0+Q969S8); assay: Inhibition of HDAC in human SH-SY5Y cells assessed as increase in acetylation of histone 3 at lysines 9/14 at 5 uM incubated for 30 hrs by Western blot analysis; format: cell-based
Procedure, shortened: (§4)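 Human neuroblastoma SH-SY5Y cells treated 30 h at 0.1, 1.0 and 5.0 μM; cell lysates probed by Western blot for acetylated α-tubulin (HDAC6 cellular marker) and histone H3 acetylated at lysines 9/14 (H3K9K14ac).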

SH-SY5Y [13] = assay: Cytoprotective activity against human SH-SY5Y cells assessed as restoration of H2O2-induced p53 expression level at 10 uM incubated for 24 hrs; format: functional, cell-based
Procedure, shortened: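 SH-SY5Y cells exposed to H2O2 (50 μM) with or without test compound (10 μM); p53 protein levels then measured.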

[14] = Toxicity in zebra fish embryo assessed as development perturbation at 75 uM dosed at 5 hpf and measured after 44 to 48 hpf by microscopic based assay; format: organism-based, Danio rerio; conditions: zebrafish, in vivo
SH-SY5Y [15] = assay: Induction of neurogenesis in human SH-SY5Y cells assessed as upregulation of GAP43 mRNA at 10 uM incubated for 24 hrs by RT-PCR analysis; format: functional, cell-based; procedure, shortened: as §2
SH-SY5Y [16] = assay: Induction of neurogenesis in human SH-SY5Y cells assessed as upregulation of MAP-2 mRNA at 10 uM incubated for 24 hrs by RT-PCR analysis; format: functional, cell-based; procedure, shortened: as §2
SH-SY5Y [17] = assay: Induction of neurogenesis in human SH-SY5Y cells assessed as upregulation of N-myc mRNA at 10 uM incubated for 24 hrs by RT-PCR analysis; format: functional, cell-based; procedure, shortened: as §2
SH-SY5Y [18] = assay: Neuroprotective activity against H2O2-induced cell death in human SH-SY5Y cells at 0.1 uM incubated for 24 hrs by MTS assay; format: functional, cell-based
Procedure, shortened: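 SH-SY5Y cells challenged 24 h with H2O2 (25 and 50 μM) in presence of compounds (0.1–10 μM), alone or as a two-compound combination; viability by MTS assay as % of control.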

[19] = Toxicity in zebra fish embryo at 25 uM dosed at 5 hpf and measured after 44 to 48 hpf by microscopic based assay; format: organism-based, Danio rerio; conditions: zebrafish, in vivo
SH-SY5Y [20] = assay: Induction of neurogenesis in human SH-SY5Y cells assessed as stimulation of neurite outgrowth at 10 uM incubated for 72 hrs by phase contrast microscopic analysis; format: functional, cell-based
Procedure, shortened: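 SH-SY5Y cells treated 72 h at 10 μM, retinoic acid (10 μM) as positive control; neurite-bearing cells scored from images taken at 20× magnification.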

[21] = target: T3, Histone deacetylase (Homo sapiens); assay: Inhibition of HDAC in human SH-SY5Y cells assessed as increase in acetylation of histone 3 at lysines 9/14 at 0.1 to 5 uM incubated for 30 hrs by Western blot analysis; format: cell-based; procedure, shortened: as §4
[22] = Toxicity in zebra fish embryo assessed as crooked tail at 50 to 75 uM uM dosed at 5 hpf and measured after 44 to 48 hpf by microscopic based assay; format: organism-based, Danio rerio; conditions: zebrafish, in vivo
[23] = target: T4, Protein deacetylase HDAC6 (Homo sapiens) (UniProt Q9UBN7); assay: Inhibition of HDAC6 in human SH-SY5Y cells assessed as increase in acetylation of alpha-tubulin incubated for 30 hrs by Western blot analysis; format: cell-based; procedure, shortened: as §4
T4 sequence (whole entry): T2 sequence (Q9UBN7 whole entry)

SH-SY5Y [24] = assay: Cytotoxicity against human SH-SY5Y cells up to 100 uM incubated for 24 hrs by MTS assay; format: cell-based; procedure, shortened: as §1
[25] = Toxicity in zebra fish embryo assessed as lethality at < 100 uM dosed at 5 hpf and measured after 44 to 48 hpf by microscopic based assay; format: organism-based, Danio rerio; conditions: zebrafish, in vivo
Procedure, shortened: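 Wild-type zebrafish embryos exposed to the compound at concentrations below 100 μM, including 25, 50 and 75 μM. Control embryos were kept in 2% DMSO vehicle. Embryos were scored for lethality, and their morphology, including tail and eye formation, was inspected by imaging.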

[26] = Toxicity in zebra fish embryo assessed as malformation of eye at 75 uM uM dosed at 5 hpf and measured after 44 to 48 hpf by microscopic based assay; format: organism-based, Danio rerio; conditions: zebrafish, in vivo
[27] = tested on: Cerebellar granule neurone; assay: Neuroprotective activity against 6-OHDA-induced cell death in Wistar rat primary cerebellar granule neurons at 5 uM preincubated for 6 hrs followed by 6-OHDA addition and measured after 24 hrs by MTT assay; format: functional, cell-based
Procedure, shortened: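 Primary differentiated cerebellar granule neurons challenged with 6-OHDA with or without test compound; viability assessed; mean ± SE of at least 3 experiments in quadruplicate, one-way ANOVA with Bonferroni post hoc test.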

[28] = Aqueous solubility of the compound in PBS incubated for 24 hrs under continuous stirring condition by UV spectrometric assay; format: physicochemical
[29] = Toxicity in zebra fish embryo assessed as stunted tail at 50 to 75 uM uM dosed at 5 hpf and measured after 44 to 48 hpf by microscopic based assay; format: organism-based, Danio rerio; conditions: zebrafish, in vivo

O=C(CCCNC(=S)Nc1ccc2c(c1)C(=O)NC2=O)NO
IC50 [1]: 9.85 µM
IC50 [2]: 12.6 µM
IC50 (Histone deacetylase 1): 2.24 µM

O=C(CCCCCCC(=O)Nc1ccccc1)NO [VORINOSTAT]
Activity (SH-SY5Y [3]): Toxic
Activity (SH-SY5Y [4]): Active
Activity (Microglia [5]): inactive
Activity (Microglia [6]): Active
Activity (SH-SY5Y [7]): Active
Activity (SH-SY5Y [8]): Active
inhibition [9]: inactive
inhibition [10]: Active
Activity (Microglia [11]): Active

O=C(CCCCCNC(=S)Nc1ccc2c(c1)C(=O)NC2=O)NO
inhibition [12]: inactive
Activity (SH-SY5Y [13]): Active
Activity [14]: Toxic
Activity (SH-SY5Y [15]): Active
Activity (SH-SY5Y [16]): Active
Activity (SH-SY5Y [17]): Active
IC50 [1]: 2.69 µM
Activity (SH-SY5Y [18]): Active
Activity [19]: Non-Toxic
Activity (SH-SY5Y [20]): Active
inhibition [21]: inactive
Activity [22]: Toxic
Activity (Microglia [5]): inactive
inhibition [23]: Dose-dependent effect
Activity (SH-SY5Y [24]): Non-Toxic
Activity (Microglia [6]): Active
IC50 [2]: 3.19 µM
Activity [25]: Non-Toxic
Activity [26]: Toxic
inhibition [10]: Active
Activity [27]: Active
Activity (Microglia [11]): Active
solubility at 24 h [28]: 153 µM (≈ 53.8 µg/mL)
IC50 (Histone deacetylase 1): 12.8 µM
Activity [29]: Toxic

O=C(CCNC(=S)Nc1ccc2c(c1)C(=O)NC2=O)NO
IC50 [1]: 20 µM
IC50 [2]: 18.1 µM
IC50 (Histone deacetylase 1): 3.75 µM
